Reference: ChEMBL document CHEMBL5344427, “Small Molecule Ligands of the BET-like Bromodomain, SmBRD3, Affect Schistosoma mansoni Survival, Oviposition, and Development” (J Med Chem, 2023)
Activity calls are given as the source filed them. The rule behind the calls is not given here.

What was measured:
[1] = Binding affinity to Schistosoma mansoni BRD3 BD 2 assessed as dissociation constant by ITC analysis
Schistosoma mansoni [2] = assay: Antiparasitic activity against Schistosoma mansoni adult worms assessed as lethality at 20 uM incubated for 72 hrs; type: functional, organism-based
Schistosoma mansoni [3] = assay: Antiparasitic activity against Schistosoma mansoni adult worms assessed as reduction in worm pairing at 20 uM incubated for 72 hrs by imaging analysis; type: functional, organism-based
Method in brief: (§1)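 Adult worm pairs perfused from TO mice infected percutaneously 7 weeks earlier with 180 cercariae; 1 pair/well in duplicate, dosed at 20 μM in 0.2% DMSO for 72 h. Motility scored by digital image processing (WormassayGP2); in vitro laid eggs counted and pairing noted. DMSO negative and praziquantel positive controls; n = 2 independent screens, 2 technical replicates each.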

Schistosoma mansoni [4] = assay: Antiparasitic activity against Schistosoma mansoni assessed as effect on schistosomula phenotype at 10 to 20 uM incubated for 72 hrs by high content imaging analysis; type: functional, organism-based; conditions: dose 10-20 µM
Method in brief: (§2)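 Schistosomula from mechanically transformed cercariae, 120/well, dosed from 10 mM DMSO stock at 20 and 10 μM final in duplicate (0.625% DMSO), ≥4 independent screens (Z′ >0.35). Auranofin 10 μM positive and DMSO negative controls. Phenotype and motility read by high content imaging after 72 h.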

Schistosoma mansoni [5] = assay: Antiparasitic activity against Schistosoma mansoni assessed as effect on schistosomula motility at 10 to 20 uM incubated for 72 hrs by high content imaging analysis; type: functional, organism-based; conditions: dose 10-20 µM; method in brief: as §2
Schistosoma mansoni [6] = assay: Antiparasitic activity against Schistosoma mansoni assessed as inhibition of miracidia to sporocyst transformation at 0.5 to 25 uM incubated for 48 hrs by enumeration method; type: functional, organism-based; conditions: dose 0.5-25 µM
Method in brief: (§3)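 Miracidia hatched from eggs, washed in Chernin's balanced salt solution, 15–25 per well. Exposed to 0.5, 2.0, 5.0, 10 and 25 μM final in 1% DMSO, 48 h at 26 °C in the dark. Dead, partially and fully transformed parasites counted as % of population. Three independent experiments, two technical replicates each; CBSS/1% DMSO negative control.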

Schistosoma mansoni [7] = assay: Antiparasitic activity against Schistosoma mansoni assessed as effect on schistosomula phenotype incubated for 72 hrs by high content imaging analysis; type: functional, organism-based; method in brief: as §2
Schistosoma mansoni [8] = assay: Antiparasitic activity against Schistosoma mansoni assessed as effect on schistosomula motility incubated for 72 hrs by high content imaging analysis; type: functional, organism-based; method in brief: as §2
Schistosoma mansoni [9] = assay: Binding affinity to Schistosoma mansoni BRD3 BD 2 by ITC analysis
Schistosoma mansoni [10] = assay: Binding affinity to Schistosoma mansoni BRD3 BD 1 and 2 assessed as thermal stability at 50 uM by DSF analysis
Method in brief: (§4)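 Differential scanning fluorimetry on recombinant SmBRD3(1,2) tandem construct or SmBRD3(2) single domain, compounds at 50 μM; ΔTm as mean of n = 3 with SD.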

Schistosoma mansoni [11] = assay: Binding affinity to Schistosoma mansoni BRD3 BD 2 assessed as thermal stability at 50 uM by DSF analysis; method in brief: as §4
Schistosoma mansoni [12] = assay: Binding affinity to Schistosoma mansoni BRD3 BD 1 assessed as thermal stability at 50 uM by DSF analysis
Schistosoma mansoni [13] = assay: Antiparasitic activity against Schistosoma mansoni assessed as inhibition of miracidia to sporocyst transformation incubated for 48 hrs by enumeration method; type: functional, organism-based; conditions: dose 0.5-25 µM; method in brief: as §3
[14] = (§5) Prodrug conversion in Schistosoma mansoni adult worms assessed as ester hydrolysis in media at 20 uM incubated for 24 hrs followed by compound washout thrice and subsequent addition of fresh medium without compound by LC-MS analysis; type: ADME
[15] = Drug uptake in Schistosoma mansoni adult worms at 20 uM incubated for 24 hrs followed by compound washout thrice and subsequent addition of fresh medium without compound by LC-MS analysis; type: ADME
Method in brief: (§6)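 Adult worms exposed to 20 μM compound for 24 h, medium exchanged three times, worms then lysed; parent and acid levels in lysate quantified by LCMS.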

[16] = as §5, with “4-{(2S,4R)-1-acetyl-2-methyl-4-[(quinolin-6-yl)amino]-1,2,3,4-tetrahydroquinolin-6-yl}benzoic acid metabolite formation” for “ester hydrolysis in media”; type: ADME; method in brief: as §6
Schistosoma mansoni [17] = assay: Antiparasitic activity against Schistosoma mansoni adult worms assessed as reduction in oviposition at 20 uM incubated for 72 hrs by imaging analysis; type: functional, organism-based; method in brief: as §1
Schistosoma mansoni [18] = assay: Antiparasitic activity against Schistosoma mansoni adult worms assessed as effect on worm motility at 20 uM incubated for 72 hrs by imaging analysis; type: functional, organism-based; method in brief: as §1
[19] = Binding affinity to Schistosoma mansoni BRD3 BD 1 and 2 assessed as dissociation constant by ITC analysis
[20] = Prodrug conversion in Schistosoma mansoni adult worms assessed as 3-(3,5-dimethylisoxazol-4-yl)-5-(hydroxy(phenyl)methyl)phenol metabolite formation at 20 uM incubated for 24 hrs followed by compound washout thrice and subsequent addition of fresh medium without compound by LC-MS analysis; type: ADME

CCOC(=O)c1ccc(-c2ccc3c(c2)[C@H](Nc2ccc4ncsc4c2)C[C@H](C)N3C(C)=O)cc1
Kd [1]: 1180 nM
Activity (Schistosoma mansoni [2]): inactive

CC(=O)N1c2ccc(-c3ccc(C(=O)O)cc3)cc2[C@H](Nc2ccc3ccsc3c2)C[C@@H]1C
pKd [1]: 6.2
Activity (Schistosoma mansoni [2]): inactive

O=C(C1CCCCC1)N1CC(=O)N2CCc3ccccc3C2C1 (centres undefined)
Activity (Schistosoma mansoni [2]): inactive

CCOC(=O)c1ccc(-c2ccc3c(c2)[C@H](Nc2ccc4ccoc4c2)C[C@H](C)N3C(C)=O)cc1
Kd [1]: 1180 nM
Activity (Schistosoma mansoni [2]): inactive

CCOC(=O)c1ccc(-c2ccc3c(c2)[C@@H](Nc2ccc4ccsc4c2)C[C@@H](C)N3C(C)=O)cc1
Activity (Schistosoma mansoni [3]): inactive
Activity (Schistosoma mansoni [4]): inactive
Activity (Schistosoma mansoni [5]): inactive
Activity (Schistosoma mansoni [2]): inactive
inhibition (Schistosoma mansoni [6]): Active

CCOC(=O)c1ccc(-c2ccc3c(c2)[C@H](Nc2ccc4[nH]ccc4c2)C[C@H](C)N3C(C)=O)cc1
Kd [1]: 651 nM
Activity (Schistosoma mansoni [2]): inactive

CC(=O)N1c2ccc(-c3ccc(C(=O)O)cc3)cc2[C@H](Nc2ccc3ncccc3c2)C[C@@H]1C
pKd [1]: 6.4
EC50 (Schistosoma mansoni [7]): 1110 nM
EC50 (Schistosoma mansoni [8]): 3300 nM
Activity (Schistosoma mansoni [2]): inactive

CC(=O)N1c2ccc(-c3ccc(C(=O)O)cc3)cc2[C@@H](Nc2ccc3ccsc3c2)C[C@H]1C
Activity (Schistosoma mansoni [9]): inactive
Activity (Schistosoma mansoni [4]): inactive
Activity (Schistosoma mansoni [5]): inactive
Activity (Schistosoma mansoni [2]): inactive

Cc1noc(C)c1-c1cc(O)cc(C(O)c2ccccc2)c1 (centres undefined)
Activity (Schistosoma mansoni [10]): Active
Activity (Schistosoma mansoni [11]): inactive
Activity (Schistosoma mansoni [12]): Active
Activity (Schistosoma mansoni [9]): inactive
Activity (Schistosoma mansoni [2]): inactive

CC(=O)N1c2ccc(-c3ccc(C(=O)O)cc3)cc2[C@H](Nc2ccc3[nH]ccc3c2)C[C@@H]1C
pKd [1]: 6.2
EC50 (Schistosoma mansoni [7]): 2970 nM
EC50 (Schistosoma mansoni [8]): 1810 nM
Activity (Schistosoma mansoni [2]): inactive

COc1cc2c3c(cnc2cc1-c1c(C)noc1C)NC(=O)C3[C@H](C)c1ccccn1 (some centres undefined)
pKd [1]: 5.2

CC(=O)N1c2ccc(-c3ccc(C(=O)O)cc3)cc2[C@H](Nc2ccc3sccc3c2)C[C@@H]1C
pKd [1]: 6.3
Activity (Schistosoma mansoni [2]): inactive

CC(=O)N1c2ccc(-c3ccc(C(=O)O)cc3)cc2[C@H](Nc2ccc3ccoc3c2)C[C@@H]1C
pKd [1]: 5.9
EC50 (Schistosoma mansoni [7]): 2430 nM
EC50 (Schistosoma mansoni [8]): 3920 nM
Activity (Schistosoma mansoni [2]): inactive

CCOC(=O)c1ccc(-c2ccc3c(c2)[C@H](Nc2ccc4sccc4c2)C[C@H](C)N3C(C)=O)cc1
Activity (Schistosoma mansoni [2]): inactive

Cc1noc(C)c1-c1cc(O)cc(C(O)c2ccc(F)cc2)c1 (centres undefined)
Activity (Schistosoma mansoni [9]): inactive
Activity (Schistosoma mansoni [2]): inactive
inhibition (Schistosoma mansoni [6]): inactive

CC[C@@H]1C(=O)N(C)c2cnc(Nc3ccc(C(=O)NC4CCN(C)CC4)cc3OC)nc2N1C1CCCC1
Activity (Schistosoma mansoni [10]): Active
Activity (Schistosoma mansoni [11]): Active

CCOC(=O)c1ccc(-c2ccc3c(c2)[C@H](Nc2ccc4ncccc4c2)C[C@H](C)N3C(C)=O)cc1
Kd [1]: 364 nM
Activity (Schistosoma mansoni [2]): inactive
inhibition (Schistosoma mansoni [13]): Dose-Dependent Effect
Drug metabolism [14]: Metabolite_Detected
Drug uptake [15]: Active
Drug metabolism [16]: Metabolite_Detected

CCOC(=O)c1ccc(-c2ccc3c(c2)[C@H](Nc2ccc4ccsc4c2)C[C@H](C)N3C(C)=O)cc1
Activity (Schistosoma mansoni [3]): Active
Activity (Schistosoma mansoni [17]): Active
Activity (Schistosoma mansoni [18]): Active
Activity (Schistosoma mansoni [2]): inactive
inhibition (Schistosoma mansoni [13]): Dose-Dependent Effect

Cc1sc2c(c1C)C(c1ccc(Cl)cc1)=N[C@@H](CC(=O)OC(C)(C)C)c1nnc(C)n1-2
Activity (Schistosoma mansoni [10]): Active
Activity (Schistosoma mansoni [11]): inactive
Activity (Schistosoma mansoni [12]): Active
Kd [19]: 445 nM
pKd [19]: 6.4
Activity (Schistosoma mansoni [9]): inactive
Activity (Schistosoma mansoni [2]): inactive
inhibition (Schistosoma mansoni [6]): Active

CC(=O)N1c2ccc(-c3ccc(C(=O)O)cc3)cc2[C@H](Nc2ccc3ncsc3c2)C[C@@H]1C
pKd [1]: 5.9
EC50 (Schistosoma mansoni [7]): 2140 nM
EC50 (Schistosoma mansoni [8]): 2850 nM
Activity (Schistosoma mansoni [2]): inactive

CC(=O)N1c2ccc(-c3ccc(C(=O)O)cc3)cc2[C@H](Nc2ccc(Cl)cc2)C[C@@H]1C
Activity (Schistosoma mansoni [10]): Active
Activity (Schistosoma mansoni [11]): Active
pKd [1]: 5.7
Activity (Schistosoma mansoni [2]): inactive

Cc1noc(C)c1-c1cc(O)cc(C(O)c2cccnc2)c1 (centres undefined)
Activity (Schistosoma mansoni [9]): inactive
Activity (Schistosoma mansoni [2]): inactive

CC(=O)Oc1cc(-c2c(C)noc2C)cc(C(O)c2ccccc2)c1 (centres undefined)
Activity (Schistosoma mansoni [9]): inactive
Activity (Schistosoma mansoni [4]): Active
Activity (Schistosoma mansoni [5]): Active
Activity (Schistosoma mansoni [2]): inactive
inhibition (Schistosoma mansoni [6]): inactive
Drug metabolism [20]: Metabolite_Detected
